Experimental data: ChEMBL document CHEMBL4265950, “Discovery of furyl/thienyl β-carboline derivatives as potent and selective PDE5 inhibitors with excellent vasorelaxant effect” (Eur J Med Chem, 2018)

Experiments:
[1] = species on record: Homo sapiens; test: Selectivity index, ratio of IC50 for inhibition of full length recombinant human N-terminal GST-tagged PDE8A1 expressed in baculovirus infected sf9 cells to IC50 for inhibition of full length recombinant human N-terminal GST-tagged PDE5A1 expressed in baculovirus infected sf9 cells
[2] = target: cAMP and cAMP-inhibited cGMP 3',5'-cyclic phosphodiesterase 10A (Homo sapiens, UniProt Q9Y233); test: Inhibition of recombinant human N-terminal GST-tagged PDE10A1 (2 to 789 residues) expressed in baculovirus infected sf9 cells using FAM-cyclic-3',5-AMP as substrate after 1 hr by fluorescence polarization assay
Outline: (§1)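 Fluorescence polarization assay run at 25 °C for 60 min in 40 mM MOPS pH 7.5, 0.5 mM EDTA, 15 mM MgCl2, 0.15 mg/mL BSA, 1 mM DTT, 0.05% ProClin 200. Contained 15 ng/mL PDE isoform and 100 nM FAM-cGMP or FAM-cAMP according to isoform, with 1% DMSO final. Binding agent added for 1 h at 25 °C; read at […] nm. IC50 from normalized nonlinear dose-response fit.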

[3] = species on record: Homo sapiens; test: Selectivity index, ratio of IC50 for inhibition of full length recombinant human N-terminal GST-tagged PDE9A2 expressed in baculovirus infected sf9 cells to IC50 for inhibition of full length recombinant human N-terminal GST-tagged PDE5A1 expressed in baculovirus infected sf9 cells
[4] = target: cGMP-dependent 3',5'-cyclic phosphodiesterase (Homo sapiens, UniProt O00408); test: Inhibition of recombinant human N-terminal FLAG-tagged PDE2A (2 to 941 residues) expressed in baculovirus infected sf9 cells using FAM-cyclic-3',5-AMP as substrate after 1 hr by fluorescence polarization assay; outline: as §1
[5] = target: T1, cGMP-specific 3',5'-cyclic phosphodiesterase (Homo sapiens, UniProt O76074); test: Inhibition of full length recombinant human N-terminal GST-tagged PDE5A1 expressed in baculovirus infected sf9 cells at 100 nM using FAM-cyclic-3',5-GMP as substrate after 1 hr by fluorescence polarization assay relative to control
Outline: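 Single-point test at 100 nM, reported as percent inhibition. Human PDE5 at 15 ng/mL with 100 nM FAM-cGMP in MOPS pH 7.5 buffer (MgCl2, EDTA, BSA, DTT), 1% DMSO final, 60 min at 25 °C. Binding agent added for 1 h, then fluorescence polarization read at […] nm.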

[6] = target: Cone cGMP-specific 3',5'-cyclic phosphodiesterase subunit alpha' (Homo sapiens, UniProt P51160); test: Inhibition of full length recombinant human N-terminal GST-tagged PDE6C expressed in baculovirus infected sf9 cells using […] as substrate after 1 hr by fluorescence polarization assay
[7] = species on record: Homo sapiens; test: Selectivity index, ratio of IC50 for inhibition of recombinant human N-terminal GST-tagged PDE10A1 (2 to 789 residues) expressed in baculovirus infected sf9 cells to IC50 for inhibition of full length recombinant human N-terminal GST-tagged PDE5A1 expressed in baculovirus infected sf9 cells
[8] = target: High affinity cGMP-specific 3',5'-cyclic phosphodiesterase 9A (Homo sapiens, UniProt O76083); test: Inhibition of full length recombinant human N-terminal GST-tagged PDE9A2 expressed in baculovirus infected sf9 cells using […] as substrate after 1 hr by fluorescence polarization assay; outline: as §1
[9] = target: High affinity cAMP-specific and IBMX-insensitive 3',5'-cyclic phosphodiesterase 8A (Homo sapiens, UniProt O60658); test: Inhibition of full length recombinant human N-terminal GST-tagged PDE8A1 expressed in baculovirus infected sf9 cells using FAM-cyclic-3',5-AMP as substrate after 1 hr by fluorescence polarization assay; outline: as §1
[10] = target: cGMP-specific 3',5'-cyclic phosphodiesterase (Rattus norvegicus, UniProt O54735); test: (§2) Inhibition of PDE5 in Wistar rat mesentric arteries assessed as inhibition of phenylephrine-induced contraction by measuring increase in acetylcholine-induced vasorelaxation by pressure myographic method
Outline: (§3)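 Third-order rat mesenteric arteries (110–150 µm), 3–4 mm unbranched segments, cannulated in PSS (pH 7.4, 95% O2/5% CO2). Equilibrated 35 min while pressure was stepped 10→60 mmHg. Checked with 120 mM KCl and acetylcholine, then constricted with 20 µM phenylephrine (norepinephrine in text) and given compounds cumulatively. Ca²⁺-free PSS set maximal dilation. Outer diameter recorded as % relaxation; EC50 from normalized nonlinear fit.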

[11] = target: cGMP-specific 3',5'-cyclic phosphodiesterase (Rattus norvegicus) (UniProt O54735); test: as §2; outline: as §3
[12] = target: 3',5'-cyclic-AMP phosphodiesterase 4A (Homo sapiens, UniProt P27815); test: Inhibition of full length recombinant human N-terminal GST-tagged PDE4A1A expressed in baculovirus infected sf9 cells using FAM-cyclic-3',5-AMP as substrate after 1 hr by fluorescence polarization assay
[13] = Stability of the compound in PDE5 enzyme assay condition at 100 uM by HPLC analysis; format: ADME
[14] = target: cGMP-inhibited 3',5'-cyclic phosphodiesterase 3B (Homo sapiens, UniProt Q13370); test: Inhibition of recombinant human N-terminal GST-tagged PDE3B (592 to end residues) expressed in baculovirus infected sf9 cells using FAM-cyclic-3',5-AMP as substrate after 1 hr by fluorescence polarization assay; outline: as §1
[15] = species on record: Homo sapiens; test: Selectivity index, ratio of IC50 for inhibition of recombinant human N-terminal GST-tagged PDE7A (122 to end residues) expressed in baculovirus infected sf9 cells to IC50 for inhibition of full length recombinant human N-terminal GST-tagged PDE5A1 expressed in baculovirus infected sf9 cells
[16] = species on record: Homo sapiens; test: Selectivity index, ratio of IC50 for inhibition of full length recombinant human N-terminal GST-tagged PDE6C expressed in baculovirus infected sf9 cells to IC50 for inhibition of full length recombinant human N-terminal GST-tagged PDE5A1 expressed in baculovirus infected sf9 cells
[17] = target: Dual 3',5'-cyclic-AMP and -GMP phosphodiesterase 11A (Homo sapiens, UniProt Q9HCR9); test: Inhibition of full length recombinant human N-terminal GST-tagged PDE11A4 expressed in baculovirus infected sf9 cells using FAM-cyclic-3',5-AMP as substrate after 1 hr by fluorescence polarization assay
[18] = species on record: Homo sapiens; test: Selectivity index, ratio of IC50 for inhibition of full length recombinant human N-terminal GST-tagged PDE11A4 expressed in baculovirus infected sf9 cells to IC50 for inhibition of full length recombinant human N-terminal GST-tagged PDE5A1 expressed in baculovirus infected sf9 cells
[19] = target: High affinity 3',5'-cyclic-AMP phosphodiesterase 7A (Homo sapiens, UniProt Q13946); test: Inhibition of recombinant human N-terminal GST-tagged PDE7A (122 to end residues) expressed in baculovirus infected sf9 cells using FAM-cyclic-3',5-AMP as substrate after 1 hr by fluorescence polarization assay; outline: as §1
[20] = target: T1, cGMP-specific 3',5'-cyclic phosphodiesterase; test: Inhibition of full length recombinant human N-terminal GST-tagged PDE5A1 expressed in baculovirus infected sf9 cells using FAM-cyclic-3',5-GMP as substrate after 1 hr by fluorescence polarization assay
[21] = target: Dual specificity calcium/calmodulin-dependent 3',5'-cyclic nucleotide phosphodiesterase 1A (Homo sapiens, UniProt P54750); test: Inhibition of full length recombinant human N-terminal GST-tagged PDE1A expressed in baculovirus infected sf9 cells using FAM-cyclic-3',5-AMP as substrate after 1 hr by fluorescence polarization assay; outline: as §1
[22] = species on record: Homo sapiens; test: Selectivity ratio of IC50 for PDE6 (unknown origin) to IC50 for PDE5 (unknown origin)
[23] = target: T1, cGMP-specific 3',5'-cyclic phosphodiesterase; test: Inhibition of PDE5 (unknown origin)
[24] = species on record: Homo sapiens; test: Selectivity ratio of Ki for PDE6 (unknown origin) to Ki for PDE5 (unknown origin)

Sequence of High affinity 3',5'-cyclic-AMP phosphodiesterase 7A (Q13946 whole entry): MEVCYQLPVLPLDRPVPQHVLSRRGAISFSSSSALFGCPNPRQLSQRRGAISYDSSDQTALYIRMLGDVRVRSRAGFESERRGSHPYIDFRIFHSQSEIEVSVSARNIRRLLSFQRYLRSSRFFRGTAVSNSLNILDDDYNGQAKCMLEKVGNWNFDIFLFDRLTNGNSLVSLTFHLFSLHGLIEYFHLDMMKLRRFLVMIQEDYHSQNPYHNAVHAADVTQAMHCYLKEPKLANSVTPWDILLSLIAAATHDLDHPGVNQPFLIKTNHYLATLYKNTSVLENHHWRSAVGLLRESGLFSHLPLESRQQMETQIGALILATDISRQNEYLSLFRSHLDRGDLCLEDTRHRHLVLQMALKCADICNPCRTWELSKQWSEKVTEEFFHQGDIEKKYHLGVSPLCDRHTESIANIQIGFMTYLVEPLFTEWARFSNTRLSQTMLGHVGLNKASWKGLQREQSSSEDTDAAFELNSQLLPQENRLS
Sequence of Dual specificity calcium/calmodulin-dependent 3',5'-cyclic nucleotide phosphodiesterase 1A (P54750 whole entry): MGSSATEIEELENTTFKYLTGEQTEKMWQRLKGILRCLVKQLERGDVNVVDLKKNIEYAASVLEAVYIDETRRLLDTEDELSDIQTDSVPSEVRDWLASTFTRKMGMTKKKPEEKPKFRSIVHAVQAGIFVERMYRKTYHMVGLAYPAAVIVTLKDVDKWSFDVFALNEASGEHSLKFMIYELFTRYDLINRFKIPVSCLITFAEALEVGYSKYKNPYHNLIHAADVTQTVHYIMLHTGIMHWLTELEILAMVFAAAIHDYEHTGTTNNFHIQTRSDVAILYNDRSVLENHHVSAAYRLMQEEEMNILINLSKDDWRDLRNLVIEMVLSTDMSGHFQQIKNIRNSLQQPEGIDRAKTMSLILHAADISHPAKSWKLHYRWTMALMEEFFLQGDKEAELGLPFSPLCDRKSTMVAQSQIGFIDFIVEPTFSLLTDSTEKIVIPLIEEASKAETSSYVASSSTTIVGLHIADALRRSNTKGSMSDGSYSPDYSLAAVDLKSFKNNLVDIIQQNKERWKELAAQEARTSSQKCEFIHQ
Sequence of Cone cGMP-specific 3',5'-cyclic phosphodiesterase subunit alpha' (P51160 whole entry, the tested form may be a part): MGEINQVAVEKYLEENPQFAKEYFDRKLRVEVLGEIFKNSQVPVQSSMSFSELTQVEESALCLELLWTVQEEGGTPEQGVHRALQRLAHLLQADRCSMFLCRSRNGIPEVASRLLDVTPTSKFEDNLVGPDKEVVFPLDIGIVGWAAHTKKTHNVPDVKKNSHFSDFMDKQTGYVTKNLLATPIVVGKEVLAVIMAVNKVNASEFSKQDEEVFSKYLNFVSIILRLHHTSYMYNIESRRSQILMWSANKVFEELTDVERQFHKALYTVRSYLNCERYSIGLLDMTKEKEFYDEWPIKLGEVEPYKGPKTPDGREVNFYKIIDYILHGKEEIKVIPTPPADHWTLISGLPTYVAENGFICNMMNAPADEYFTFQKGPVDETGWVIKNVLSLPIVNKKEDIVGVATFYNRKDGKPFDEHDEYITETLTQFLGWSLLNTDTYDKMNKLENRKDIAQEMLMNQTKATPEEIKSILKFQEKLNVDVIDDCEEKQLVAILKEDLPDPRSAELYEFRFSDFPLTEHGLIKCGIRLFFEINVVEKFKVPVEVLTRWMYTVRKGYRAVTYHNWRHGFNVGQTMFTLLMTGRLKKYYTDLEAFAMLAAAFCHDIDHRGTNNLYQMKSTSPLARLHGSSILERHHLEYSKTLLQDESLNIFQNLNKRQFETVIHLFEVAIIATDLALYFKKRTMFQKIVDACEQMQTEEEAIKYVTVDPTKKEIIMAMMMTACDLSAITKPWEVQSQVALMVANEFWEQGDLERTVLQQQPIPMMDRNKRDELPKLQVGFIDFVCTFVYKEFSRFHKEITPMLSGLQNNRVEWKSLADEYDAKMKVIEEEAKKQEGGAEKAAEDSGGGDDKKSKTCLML
Sequence of cGMP-dependent 3',5'-cyclic phosphodiesterase (O00408 whole entry, the tested form may be a part): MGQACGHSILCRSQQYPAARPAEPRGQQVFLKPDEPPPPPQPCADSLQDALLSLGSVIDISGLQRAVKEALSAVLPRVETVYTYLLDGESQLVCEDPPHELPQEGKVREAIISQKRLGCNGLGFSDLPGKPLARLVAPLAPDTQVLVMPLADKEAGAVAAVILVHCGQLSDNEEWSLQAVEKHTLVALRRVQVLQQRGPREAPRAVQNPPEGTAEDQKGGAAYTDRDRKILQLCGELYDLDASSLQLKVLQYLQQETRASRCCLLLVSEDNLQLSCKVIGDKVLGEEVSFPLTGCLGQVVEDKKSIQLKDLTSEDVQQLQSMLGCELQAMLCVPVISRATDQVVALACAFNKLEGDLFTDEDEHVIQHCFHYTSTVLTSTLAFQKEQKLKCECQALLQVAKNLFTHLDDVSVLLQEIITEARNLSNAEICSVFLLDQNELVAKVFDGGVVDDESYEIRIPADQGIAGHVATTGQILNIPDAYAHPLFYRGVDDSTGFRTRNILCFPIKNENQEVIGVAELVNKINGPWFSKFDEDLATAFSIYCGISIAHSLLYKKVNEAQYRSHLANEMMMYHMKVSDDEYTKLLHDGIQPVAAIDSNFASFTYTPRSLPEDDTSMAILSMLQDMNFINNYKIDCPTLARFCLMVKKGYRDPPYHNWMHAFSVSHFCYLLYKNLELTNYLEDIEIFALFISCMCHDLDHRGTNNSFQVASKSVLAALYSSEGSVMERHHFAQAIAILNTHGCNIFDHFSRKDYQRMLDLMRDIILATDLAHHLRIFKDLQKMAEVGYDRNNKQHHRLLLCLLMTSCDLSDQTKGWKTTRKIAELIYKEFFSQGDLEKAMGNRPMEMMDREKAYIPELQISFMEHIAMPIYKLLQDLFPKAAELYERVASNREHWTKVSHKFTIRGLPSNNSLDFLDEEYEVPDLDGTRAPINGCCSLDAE
Sequence of cGMP-inhibited 3',5'-cyclic phosphodiesterase 3B (Q13370 whole entry): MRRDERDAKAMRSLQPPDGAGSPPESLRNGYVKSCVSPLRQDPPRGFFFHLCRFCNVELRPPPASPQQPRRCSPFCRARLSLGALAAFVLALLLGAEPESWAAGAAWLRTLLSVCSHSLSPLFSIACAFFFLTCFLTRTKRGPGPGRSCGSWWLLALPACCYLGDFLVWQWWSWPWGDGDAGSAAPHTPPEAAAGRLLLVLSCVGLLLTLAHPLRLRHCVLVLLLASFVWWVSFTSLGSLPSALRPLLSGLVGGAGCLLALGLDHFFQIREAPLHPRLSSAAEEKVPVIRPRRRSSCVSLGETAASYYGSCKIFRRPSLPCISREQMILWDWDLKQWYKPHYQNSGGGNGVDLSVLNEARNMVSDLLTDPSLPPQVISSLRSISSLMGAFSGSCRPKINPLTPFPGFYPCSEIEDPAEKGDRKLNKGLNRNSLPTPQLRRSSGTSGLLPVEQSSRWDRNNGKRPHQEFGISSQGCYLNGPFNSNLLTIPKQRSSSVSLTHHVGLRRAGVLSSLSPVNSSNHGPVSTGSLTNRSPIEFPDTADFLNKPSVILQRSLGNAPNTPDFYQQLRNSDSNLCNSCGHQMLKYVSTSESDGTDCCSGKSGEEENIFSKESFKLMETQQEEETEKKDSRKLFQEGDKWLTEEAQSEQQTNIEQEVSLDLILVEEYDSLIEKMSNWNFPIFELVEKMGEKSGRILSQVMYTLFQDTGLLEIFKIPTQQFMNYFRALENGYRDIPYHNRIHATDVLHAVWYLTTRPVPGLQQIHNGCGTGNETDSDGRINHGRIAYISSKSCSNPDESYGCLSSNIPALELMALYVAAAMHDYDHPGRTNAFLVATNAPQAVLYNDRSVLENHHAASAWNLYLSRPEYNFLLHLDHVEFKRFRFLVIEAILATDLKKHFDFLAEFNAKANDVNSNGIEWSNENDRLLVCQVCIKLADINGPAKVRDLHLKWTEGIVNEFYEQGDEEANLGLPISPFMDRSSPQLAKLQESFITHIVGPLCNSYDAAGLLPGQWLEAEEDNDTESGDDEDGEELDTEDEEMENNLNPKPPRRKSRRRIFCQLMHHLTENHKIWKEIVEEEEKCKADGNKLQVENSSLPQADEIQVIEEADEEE
Sequence of High affinity cGMP-specific 3',5'-cyclic phosphodiesterase 9A (O76083 whole entry): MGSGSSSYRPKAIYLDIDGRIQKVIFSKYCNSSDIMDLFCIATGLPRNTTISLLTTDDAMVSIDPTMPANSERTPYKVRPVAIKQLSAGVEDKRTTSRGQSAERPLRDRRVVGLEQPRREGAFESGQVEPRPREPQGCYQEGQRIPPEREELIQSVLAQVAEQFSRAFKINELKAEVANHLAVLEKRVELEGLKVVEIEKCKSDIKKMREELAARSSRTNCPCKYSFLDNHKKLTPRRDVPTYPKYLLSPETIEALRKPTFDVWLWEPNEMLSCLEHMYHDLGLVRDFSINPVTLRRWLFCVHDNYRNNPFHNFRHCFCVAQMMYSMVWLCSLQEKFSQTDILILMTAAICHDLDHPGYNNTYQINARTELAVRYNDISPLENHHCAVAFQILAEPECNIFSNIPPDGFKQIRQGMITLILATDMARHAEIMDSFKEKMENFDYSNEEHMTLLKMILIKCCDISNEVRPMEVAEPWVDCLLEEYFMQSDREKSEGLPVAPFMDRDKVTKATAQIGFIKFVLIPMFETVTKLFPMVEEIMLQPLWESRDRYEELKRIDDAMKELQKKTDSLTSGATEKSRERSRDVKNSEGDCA

SMILES | IC50 [2] [µM] | IC50 [4] [µM] | inhibition [5] [%] | IC50 [6] [µM] | IC50 [8] [µM] | IC50 [9] [µM] | EC50 [10] [µM] | percent relaxation [11] | IC50 [12] [µM] | Stability [13] | IC50 [14] [µM] | Ratio IC50 [16] | IC50 [17] [µM] | Ratio IC50 [18] | IC50 [19] [µM] | IC50 [20] [µM] | IC50 [21] [µM] | other results
CCc1ccc([C@@H]2c3[nH]c4ccccc4c3C[C@H]3C(=O)N(CC)C(=O)N23)o1 | > 3 | > 20 | 99.5 | 0.127 | > 3 | > 3 | 0.063 | Dose-dependent effect | > 10 | Stable | > 20 | 43 | > 1 | > 342 | > 3 | 0.00292 | > 20 | Ratio IC50 [1]: > 1000; Ratio IC50 [3]: > 1000; Ratio IC50 [7]: > 1000; Ratio IC50 [15]: > 1000
CCc1ccc([C@@H]2c3[nH]c4ccccc4c3C[C@H]3C(=O)N(CC)C(=O)N23)s1 | – | > 20 | 94.1 | 0.056 | – | – | 0.058 | Dose-dependent effect | > 10 | Stable | > 20 | 11 | > 1 | > 190 | – | 0.00524 | > 20 | –
CCc1ccc(C2c3[nH]c4ccccc4c(=O)c3CN2c2ncc(-c3ccccn3)cn2)o1 (configuration not stated) | – | – | – | – | – | – | – | – | – | – | – | – | – | – | – | – | – | Ratio IC50 [22]: 4; IC50 [23]: 0.00053 µM
CN1CC(=O)N2[C@H](c3ccc4c(c3)OCO4)c3[nH]c4ccccc4c3C[C@@H]2C1=O | > 10 | > 10 | – | – | > 10 | > 10 | 0.078 | – | – | – | > 10 | – | – | – | > 10 | – | > 10 | –
CCc1ccc([C@@H]2c3[nH]c4ccccc4c3C[C@@H]3C(=O)N(C)CC(=O)N23)o1 | – | > 20 | 98.4 | > 1 | – | – | 0.725 | Dose-dependent effect | > 10 | Stable | > 20 | > 79 | 0.119 | 9 | – | 0.0127 | > 20 | –
CN1CCN(C(=O)c2ccc(-c3ccc(C(=O)N4CCc5c([nH]c6ccccc56)C4c4ccc5c(c4)OCO5)o3)cc2)CC1 (racemic) | – | – | – | – | – | – | – | – | – | – | – | – | – | – | – | – | – | Ki [23]: 0.008 µM; Ratio Ki [24]: 187
CCc1ccc(C2c3[nH]c4ccccc4c(=O)c3CN2c2ncc(-c3ccccn3)cn2)s1 (configuration not stated) | – | – | – | – | – | – | – | – | – | – | – | – | – | – | – | – | – | Ratio IC50 [22]: 8
COc1ccc(CNc2nc(N3CCC[C@H]3CO)ncc2C(=O)NCc2ncccn2)cc1Cl | – | – | – | – | – | – | – | – | – | – | – | – | – | – | – | – | – | Ratio Ki [24]: 1000
CCc1ccc([C@@H]2c3[nH]c4ccccc4c3C[C@@H]3C(=O)N(C)CC(=O)N23)s1 | > 4 | > 20 | 97.8 | > 1 | > 4 | > 4 | 0.03 | Dose-dependent effect | > 10 | Stable | > 20 | > 258 | 0.272 | 70 | > 4 | 0.00387 | > 20 | Ratio IC50 [1]: > 1000; Ratio IC50 [3]: > 1000; Ratio IC50 [7]: > 1000; Ratio IC50 [15]: > 1000
